The text below walks through data of ChEMBL document CHEMBL2424590, “4-[18F]Fluoro-m-hydroxyphenethylguanidine: a radiopharmaceutical for quantifying regional cardiac sympathetic nerve density with positron emission tomography” (J Med Chem, 2013).

The structures appear in SMILES notation.

In data set [1] the test system is Brain. The data set is described as follows: Biodistribution in Sprague-Dawley rat brain at 20 to 120 uCi, iv after 30 mins by gamma counting analysis. Format: ADME, organism-based. The conditions noted are these: in vivo, 0.5 h. An outline of the steps: (§1)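 Sprague-Dawley rats (280–330 g), 2 male and 2 female per time point (5, 30, 60, 120 min), under light isoflurane, received a tail-vein bolus of 20–120 μCi tracer in 0.05–0.10 mL isotonic 60 mM sodium phosphate, pH 5.4. Tissues were weighed and gamma-counted. Decay-corrected dpm/g was normalized to injected dpm per kg body weight (%ID·kg/g).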

Data set [2] relates to Testes. The data set is described as follows: Biodistribution in Sprague-Dawley rat testes at 20 to 120 uCi, iv after 60 mins by gamma counting analysis. The data set is classed as ADME, organism-based, Testis. As to conditions: in vivo, 1 h; call rule not given here. An outline of the steps:
(§2)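 Male and female rats (2 per sex per time point, 280–330 g) under light isoflurane given tail-vein bolus of 20–120 μCi tracer in 0.05–0.10 mL isotonic 60 mM sodium phosphate, pH 5.4. Tissues sampled at 5, 30, 60 or 120 min, weighed and gamma-counted. Decay-corrected dpm per gram normalised to injected dpm and body weight, given as %ID·kg/g.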

Data set [3] has as its system Brain. The data set is described as follows: Biodistribution in Sprague-Dawley rat brain at 20 to 120 uCi, iv after 120 mins by gamma counting analysis. The data set is classed as ADME, organism-based. As to conditions: in vivo, 2 h. An outline of the steps:
as §1

A further data set deals with Plasma. Briefly: Metabolic stability in rhesus macaque monkey plasma assessed as retention time at 5 to 6 mCi, iv by RP-HPLC analysis. The data set is classed as ADME, organism-based, Macaca mulatta. As to conditions: in vivo. The method in brief:
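Six venous samples (1.5–2.0 mL; typically 1, 2, 4, 10, 30, 60 min) drawn during the monkey PET scan into heparin and centrifuged 1 min at 12000 × g. Plasma deproteinised with HClO₄ (final 0.4 N), spun, neutralised with KOH to pH 7.0–7.5 and filtered twice (0.22 μm). Analysed by reverse-phase HPLC (10% EtOH in 60 mM NaH₂PO₄, pH 5.4, 1.0 mL/min) with NaI(Tl) radiodetection. Decay-corrected intact fraction per sample; T1/2 is the time at which 50% of plasma activity is metabolite.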

The nature of data set [4]: Drug uptake in rhesus macaque monkey heart at 5 to 6 mCi, iv after 90 mins by PET analysis in presence of 0.010 mg/kg to 1 mg/kg desipramine. The data set is classed as ADME, organism-based, Macaca mulatta. As to conditions: in vivo, 1.5 h. The method in brief:
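Same monkey for all studies. Desipramine (0.010, 0.0316, 0.10 or 1.0 mg/kg; n = 1 each) in 2.0 mL saline infused i.v. over 20 min, with tracer injected 10 min after the infusion ended; 4 control studies. ROIs on myocardium and basal LV blood pool drawn on summed final four frames. Cp(t) derived from Cwb(t) × intact fraction × Cp/Cwb. Ki from compartmental modelling and Kp as Patlak slope, fitted against DMI dose to a variable-slope sigmoidal model.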

Another data set has as its system Ovary. The data set is described as follows: Biodistribution in Sprague-Dawley rat ovary at 20 to 120 uCi, iv after 30 mins by gamma counting analysis. The data set is classed as ADME, organism-based, Female gonad. The conditions noted are these: in vivo, 0.5 h. The method in brief: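 Sprague-Dawley rats (280–330 g) under light isoflurane received a tail-vein bolus of 20–120 μCi tracer in 0.05–0.10 mL isotonic 60 mM sodium phosphate, pH 5.4. Sampling was at 5, 30, 60 or 120 min. […] were weighed and gamma-counted. Decay-corrected dpm/g was normalized to injected dpm per kg body weight (%ID·kg/g).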

The subject of data set [5] is Spleen. The data set is described as follows: Biodistribution in Sprague-Dawley rat spleen at 20 to 120 uCi, iv after 120 mins by gamma counting analysis. The conditions noted are these: in vivo, 2 h. The data set is classed as ADME, organism-based. An outline of the steps: as §1
For another data set, the system named is Bone. Briefly: Biodistribution in Sprague-Dawley rat bone at 20 to 120 uCi, iv after 30 mins by gamma counting analysis. The data set is classed as ADME, organism-based, Bone element. The conditions noted are these: in vivo, 0.5 h. An outline of the steps:
as §1

The nature of data set [6]: Drug metabolism in rhesus macaque monkey spinal column assessed as fluorine-18 level at 5 to 6 mCi, iv after 90 mins by transaxial PET analysis. As to conditions: in vivo, 1.5 h. The data set is classed as ADME, organism-based, Macaca mulatta.
The nature of data set [7]: Drug uptake in rhesus macaque monkey adrenal glands 5 to 6 mCi, iv after 90 mins by PET analysis in presence of desipramine. The data set is classed as ADME, organism-based, Macaca mulatta, Adrenal gland. The conditions noted are these: in vivo, 1.5 h.
The test system of data set [8] is Testes. Briefly: Biodistribution in Sprague-Dawley rat testes at 20 to 120 uCi, iv after 5 mins by gamma counting analysis. The data set is classed as ADME, organism-based, Testis. The conditions noted are these: in vivo. The method in brief:
as §2

For data set [9], the system named is Rattus norvegicus. The data set is described as follows: Biodistribution in Sprague-Dawley rat eyeballs at 20 to 120 uCi, iv after 5 mins by gamma counting analysis. The conditions noted are these: in vivo. The data set is classed as ADME, organism-based, Eyeball of camera-type eye. An outline of the steps: as §1
Data set [10] deals with Spleen. The data set is described as follows: Biodistribution in Sprague-Dawley rat spleen at 20 to 120 uCi, iv after 30 mins by gamma counting analysis. As to conditions: in vivo, 0.5 h. Format: ADME, organism-based. The method in brief:
as §1

The test system of another data set is Kidney. Briefly: Biodistribution in Sprague-Dawley rat kidney at 20 to 120 uCi, iv after 120 mins by gamma counting analysis. Format: ADME, organism-based. The conditions noted are these: in vivo, 2 h. The method in brief: as §1
A further data set has as its system Nucleic Acid. Briefly: Ratio of drug level in plasma to whole blood in rhesus macaque monkey at 5 to 6 mCi, iv by RP-HPLC analysis. The conditions noted are these: in vivo. Format: ADME, organism-based, Macaca mulatta. An outline of the steps:
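Venous monkey blood samples taken during PET were centrifuged 1 min at 12000 × g to separate plasma from RBCs. 0.1 mL aliquots of whole blood and plasma were gamma-counted, and decay-corrected counts gave Cp/Cwb for each sample. A pre-scan sample spiked with 0.1 mCi tracer was incubated 60–70 min at 37 °C and processed the same way.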

The test system of data set [11] is Rattus norvegicus. The data set is described as follows: Biodistribution in Sprague-Dawley rat stomach at 20 to 120 uCi, iv after 5 mins by gamma counting analysis. The data set is classed as ADME, organism-based. As to conditions: in vivo. The method in brief:
as §2

The subject of a further data set is Muscle tissue. Briefly: Biodistribution in Sprague-Dawley rat muscle at 20 to 120 uCi, iv after 30 mins by gamma counting analysis. The data set is classed as ADME, organism-based. As to conditions: in vivo, 0.5 h. The method in brief:
as §1

With `N=C(N)NCCc1ccc([18F])c(O)c1`, the Drug uptake is on record as 0.003 %IDKg/g in the data set with Brain [1]; 0.008 %IDKg/g in the data set with Testes [2]; 0.001 %IDKg/g with Brain [3]; “Not Active” in data set [4]; 0.171 %IDKg/g with Ovary; 0.235 %IDKg/g in the data set on Spleen [5]. Moreover, the Drug uptake in the data set with Bone is 0.039 %ID·kg/g; in data set [7], “Not Active”; in the data set with Testes [8], 0.018 %IDKg/g; in the data set with Rattus norvegicus [9], 0.039 %IDKg/g; with Spleen [10], 0.262 %IDKg/g; in the data set on Kidney, 0.078 %IDKg/g. Further, the Drug uptake was 0.116 %IDKg/g with Rattus norvegicus [11] and 0.025 %ID·kg/g in the data set with Muscle tissue. Also, the Retention_time with Plasma was 11.4 min. In addition, the Drug metabolism result in [6] is given as “Active”. Besides, in the data set on Nucleic Acid, the Ratio came out at 1.25.
